Experimental data: ChEMBL document CHEMBL2331102 (Bioorg Med Chem, 2013)
In brackets after ≈: the same amount, converted by molar mass. Activity calls are given as the source filed them. No cut-off for these calls is given here.

How the values were obtained:
Trypanosoma cruzi [1] = assay: Antitrypanosomal activity against Trypanosoma cruzi Tulahuen TcVI infected in Swiss mouse model of Chagas disease assessed as increase in host survival at 100 mg/kg once daily for 5 consecutive days through oral gavage starting on day 8 post infection measured 14 days post infection; format: functional, organism-based; design: dose 100 mg/kg
Outline: (§1)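 Female Swiss mice (n = 5 per group) were infected with 25,000 blood-form T. cruzi Tulahuen TcVI trypomastigotes and dosed orally by gavage once daily for 5 days from day 8 pi.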

Trypanosoma cruzi [2] = assay: Antitrypanosomal activity against Trypanosoma cruzi Tulahuen TcVI infected in Swiss mouse model of Chagas disease assessed as increase in host survival at 50 mg/kg once daily for 5 consecutive days through oral gavage starting on day 8 post infection measured 14 days post infection; format: functional, organism-based; design: dose 50 mg/kg; outline: as §1
Trypanosoma cruzi [3] = assay: Antitrypanosomal activity against Trypanosoma cruzi Tulahuen TcVI infected in Swiss mouse model of Chagas disease assessed as increase in host survival at 20 mg/kg once daily for 5 consecutive days through oral gavage starting on day 8 post infection measured 14 days post infection; format: functional, organism-based; design: dose 20 mg/kg; outline: as §1
Mus musculus [4] = assay: AUC (0 to 7.5 hrs) in Swiss mouse at 50 mg/kg, po; format: ADME, organism-based, Plasma; design: time < 7.5 hr, dose 50 mg/kg, route oral; details: in vivo
Outline: (§2)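 Non-infected male Swiss outbred mice received single oral gavage doses of 20, 50 and 100 mg/kg. […] Full-scan LC-MS was run on selected plasma samples to identify metabolites.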

Mus musculus [5] = assay: AUC (0 to 7.5 hrs) in Swiss mouse at 100 mg/kg, po; format: ADME, organism-based, Plasma; design: time < 7.5 hr, dose 100 mg/kg, route oral; details: in vivo; outline: as §2
Mus musculus [6] = assay: AUC (0 to 7.5 hrs) in Swiss mouse at 20 mg/kg, po; format: ADME, organism-based, Plasma; design: time < 7.5 hr, dose 20 mg/kg, route oral; details: in vivo; outline: as §2
[7] = Apparent half life in Swiss mouse at 20 to 100 mg/kg, po; format: ADME, organism-based; design: dose 20-100 mg/kg, route oral; details: in vivo, read-out: t1/2(app) (converted); outline: as §2
Mus musculus [8] = assay: Toxicity in Swiss mouse at 20 to 100 mg/kg, po; format: organism-based; design: dose 20-100 mg/kg, route oral; details: in vivo; outline: as §2
[9] = Tmax in Swiss mouse at 20 to 100 mg/kg, po; format: ADME, organism-based; design: dose 20-100 mg/kg, route oral; details: in vivo; outline: as §2
Trypanosoma cruzi [10] = assay: Antitrypanosomal activity against Trypanosoma cruzi Tulahuen TcVI infected in Swiss mouse model of Chagas disease assessed as decrease in blood parasitemia level at 100 mg/kg once daily for 5 consecutive days through oral gavage starting on day 8 post infection measured 14 days post infection; format: functional
Outline: (§3)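 Female Swiss mice (n = 5 per group) were infected with 25,000 blood-form T. cruzi Tulahuen TcVI trypomastigotes. From day 8 post-infection, they received once-daily oral gavage for 5 consecutive days. Blood trypomastigotes/mL were counted on days 8, 9, 12 and 14 pi, and efficacy was taken as decreased parasitemia versus vehicle-treated mice on day 14.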

Trypanosoma cruzi [11] = assay: Antitrypanosomal activity against Trypanosoma cruzi Tulahuen TcVI infected in Swiss mouse model of Chagas disease assessed as decrease in blood parasitemia level at 50 mg/kg once daily for 5 consecutive days through oral gavage starting on day 8 post infection measured 14 days post infection; format: functional; outline: as §3
Trypanosoma cruzi [12] = assay: Antitrypanosomal activity against Trypanosoma cruzi Tulahuen TcVI infected in Swiss mouse model of Chagas disease assessed as decrease in blood parasitemia level at 20 mg/kg once daily for 5 consecutive days through oral gavage starting on day 8 post infection measured 14 days post infection; format: functional; outline: as §3
L6 = assay: Cytotoxicity against rat L6 cells after 72 hrs by Alamar Blue assay; format: cell-based; details: L6, 72 h
Outline: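 Counter-screen for cytotoxicity in uninfected L6 rat skeletal muscle myoblasts, with IC50 recorded in µM.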

Trypanosoma cruzi [13] = assay: Antitrypanosomal activity against Trypanosoma cruzi Tulahuen TcVI extracellular trypomastigotes forms transfected with beta-galactosidase gene infected in rat L6 cells assessed as inhibition of parasite growth after 4 days; format: functional, organism-based; details: L6, 96 h
Outline: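 L6 rat skeletal myoblasts were infected with extracellular trypomastigotes of β-galactosidase-transfected T. cruzi Tulahuen TcVI. After 48 h to establish infection, compound was added and incubation continued 4 days, exposing trypomastigote and intracellular amastigote forms.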

CYP3A4/5 = CYP3A4/5 (Homo sapiens, UniProt P08684+P20815); assay: Inhibition of CYP3A4/5 in human liver microsomes assessed as reduction in testosterone-beta-hydroxylation; format: ADME, Microsome; details: probe testosterone
Outline: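 CYP3A4 inhibition measured as inhibition of testosterone β-hydroxylation, reported as IC50 (µM).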

[14] = Kinetic solubility of the compound at pH 6.5 phosphate buffer by nephelometric analysis; format: physicochemical; details: read-out: Kinetic_solubility
Outline: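 Kinetic solubility in phosphate buffer at pH 6.5, determined by nephelometry and reported in µg/mL.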

[15] = Selectivity index, ratio of IC50 for rat L6 cells to IC50 for Trypanosoma cruzi Tulahuen TcVI extracellular trypomastigotes forms; format: toxicity, cell-based; details: read-out: Ratio IC50
Outline: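 Ratio of the L6 myoblast cytotoxicity IC50 to the IC50 against β-galactosidase-expressing T. cruzi Tulahuen TcVI.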

SMILES | Activity (Trypanosoma cruzi [1]) | Activity (Trypanosoma cruzi [2]) | Activity (Trypanosoma cruzi [3]) | AUC (Mus musculus [4]) | AUC (Mus musculus [5]) | AUC (Mus musculus [6]) | half-life [7] | Activity (Mus musculus [8]) | Tmax [9] | Activity (Trypanosoma cruzi [10]) | Activity (Trypanosoma cruzi [11]) | Activity (Trypanosoma cruzi [12]) | IC50 (L6) | IC50 (Trypanosoma cruzi [13]) | further results
CS(=O)(=O)N1CCN(C(c2cccnc2)c2ccc(Cl)cc2F)CC1 (stereo not given) [listing 1 of 2 here] | Active | Active | Active | – | – | – | – | – | – | – | – | – | – | – | –
CC(=O)N1CCN(C(c2ccc(Cl)cc2)c2cccnc2)CC1.O=C(O)CC(O)(CC(=O)O)C(=O)O (stereo not given) | – | – | – | 6.2 µM·h | 9.4 µM·h | 2.3 µM·h | 102 min | Non-toxic | 15 min | – | – | – | – | – | –
CS(=O)(=O)N1CCN(C(c2cccnc2)c2ccc(Cl)cc2F)CC1.O=C(O)CC(O)(CC(=O)O)C(=O)O (stereo not given) | – | – | – | 60.2 µM·h | 43.7 µM·h | 7.2 µM·h | 126 min | Non-toxic | 15 min | – | – | – | – | – | –
CC(=O)N1CCN(C(c2ccc(Cl)cc2)c2cccnc2)CC1 (stereo not given) | Active | Active | Active | – | – | – | – | – | – | inactive | inactive | inactive | – | – | –
CC[C@@H]([C@H](C)O)n1ncn(-c2ccc(N3CCN(c4ccc(OC[C@@H]5CO[C@@](Cn6cncn6)(c6ccc(F)cc6F)C5)cc4)CC3)cc2)c1=O [POSACONAZOLE] | Active | Active | – | – | – | – | – | – | – | Active | Active | – | > 100 µM | 0.0007 µM | –
CS(=O)(=O)N1CCN(C(c2cccnc2)c2ccc(Cl)cc2F)CC1 (stereo not given) [listing 2 of 2 here] | – | – | – | – | – | – | – | – | – | 96% | 95% | 73% | > 100 µM | 0.035 µM | IC50 (CYP3A4/5): 1.3 µM; solubility kinetic [14]: 12.5 µg/mL (≈ 32.6 µM); selectivity ratio [15]: > 100
